Compound activity as filed in PubChem BioAssay.
Only some compounds are listed: those with a hit (about 6.7% of all), similar ones and a draw of the others.
GRIN3A LBD mod: modulates the human NR3A ligand-binding domain; AID 1259313; NR3A LBD differential scanning fluorimetry, Tm shift; 0% = protein alone, 100% = glycine-bound protein; 340,000 tested, 2.5% active; Tm shift relative to glycine control, % at 25 µM;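 active = melting temperature shift of at least 10% of the positive control shift, at one fixed dose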
CHOP inh: CHOP inhibition in unfolded protein response. CHO-K1 CHOP-promoter luciferase, tunicamycin-induced, 15-18 h. inhibition, % at 10 µM. 220,000 tested, 3.8% active. AID 2732;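 active = compounds that reduced the stress-induced luciferase reporter signal by more than about 70% of percent inhibition, limit read from the data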;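 note: 0% = tunicamycin plus vehicle and 100% = wells without tunicamycin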
CSC inhib: cancer stem cell inhibition; cancer stem cell-like cells viability, luminescence; inhibition, % at 7.5 µM; 300,000 tested, 1.1% active; AID 2717; in the data active = inhibition above about 75%; tested in HMLE shEcad cells
T cruzi repl: blocks replication of Trypanosoma cruzi; AID 1885; T. cruzi beta-gal in NIH3T3, luminescence, 90 h; 300,000 tested, 1.4% active; inhibition, % (concentration not given with the values);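 active = mean inhibition across valid replicates above about 55%, limit read from the data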;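 note: signal also drops with host cell toxicity which is not excluded here; 0% = plate median of DMSO wells and 100% = zero luminescence signal; higher percent means less beta-gal luminescence so fewer parasites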
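System: NIH/3T3 fibroblasts plus reporter T. cruzi. Medium: DMEM plus 2% FBS. Probe or stimulus: 5000 reporter trypomastigotes per well. Compound: single 50 nL compound addition per well in DMSO. Incubation: co-culture of at least 90 h after 3 h attachment. Detection: GalScreen β-gal luminescence, detergent lysis, 60 min. Evaluation: parasite load inhibition, %.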
PREPL inhibitor: inhibitors of human prolyl oligopeptidase-like enzyme PREPL; AID 2751; inhibition, % at 5.96 µM; Q4J6C6; recombinant PREPL, fluorescence polarization activity-based probe; 320,000 tested, 0.68% active; in the data active = inhibition above about 43%;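 note: 0% = enzyme with DMSO and 100% = wells lacking enzyme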
Target sequence (Q4J6C6 whole entry, looked up): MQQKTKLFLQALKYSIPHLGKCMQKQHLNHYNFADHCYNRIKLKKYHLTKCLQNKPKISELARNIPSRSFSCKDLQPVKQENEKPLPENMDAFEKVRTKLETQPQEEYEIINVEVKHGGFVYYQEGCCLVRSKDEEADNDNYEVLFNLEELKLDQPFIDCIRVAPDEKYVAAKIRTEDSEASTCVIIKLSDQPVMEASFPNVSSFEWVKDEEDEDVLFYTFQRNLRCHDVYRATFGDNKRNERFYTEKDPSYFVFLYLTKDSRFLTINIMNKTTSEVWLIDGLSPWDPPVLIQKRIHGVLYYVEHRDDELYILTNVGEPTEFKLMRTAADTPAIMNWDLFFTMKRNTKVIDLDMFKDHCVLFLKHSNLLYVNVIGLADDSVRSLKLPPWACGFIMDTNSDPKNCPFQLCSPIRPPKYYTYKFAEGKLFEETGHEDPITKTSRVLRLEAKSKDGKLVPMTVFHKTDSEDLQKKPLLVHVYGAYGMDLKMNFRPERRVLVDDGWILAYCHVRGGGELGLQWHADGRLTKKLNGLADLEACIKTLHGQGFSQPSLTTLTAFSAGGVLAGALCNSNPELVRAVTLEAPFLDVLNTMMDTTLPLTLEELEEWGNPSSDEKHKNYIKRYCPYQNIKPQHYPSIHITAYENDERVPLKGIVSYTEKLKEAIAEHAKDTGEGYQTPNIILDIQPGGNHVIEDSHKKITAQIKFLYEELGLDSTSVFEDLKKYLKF
Beta apoptosis: blocks beta cell apoptosis; 300,000 tested, 0.8% active; protection from apoptosis, % (concentration not given with the values); INS-1E cytokine-induced death, ATP luminescence, 48 h; percent of positive-control rescue, neutral wells zero;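 active = Every replicate reaches about 75%, or at least half do and their mean reaches it too, limit read from the data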;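 note: 0% = cytokine-treated negative control wells and 100% = positive control rescue; higher means more ATP so stronger rescue from cytokine killing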
Active calls of the source: *; . = not tested or not shown.

SMILES | GRIN3A LBD mod | CHOP inh | CSC inhib | T cruzi repl | PREPL inhibitor | Beta apoptosis
Cc1ccc(NC(=O)Nc2cc(C(F)(F)F)c[nH]c2=O)cc1 | 24* | . | 10 | 5 | 8 | -33
Cc1ccc(Nc2nc(-c3sc(NC(=O)c4cccc(Cl)c4)nc3C)cs2)cc1 | . | -26 | 16 | -25 | 13 | -1
NC(=S)Nc1ccc(Oc2ccc(NC(N)=S)cc2)cc1 | 14* | 21 | 6 | -2 | 18 | 13
Cc1ccc(NC(=S)NNc2ccc([N+](=O)[O-])cc2S(=O)(=O)Nc2ccccc2C(=O)O)cc1C | 26* | -30 | 33 | 1 | 17 | -2
COC(=O)C(CC(C)C)N(Cc1cc(OC)cc(OC)c1)S(=O)(=O)c1ccccc1Br (centres undefined) | 0 | . | . | . | . | .
O=C(Nc1ccc(N2CCN(Cc3ccccc3Cl)CC2)cc1)c1cccnc1 | -18 | 21 | 15 | 17 | 38 | 78*
O=C(c1ccc2oc(Cc3ccc(Cl)cc3)nc2c1)N1CCCCC1CCO (centres undefined) | 10* | . | -7 | 17 | 21 | .
Cc1cc2cc(C(c3nnnn3Cc3ccccc3)N3CCc4ccccc43)c(=O)[nH]c2cc1C (centres undefined) | -11 | 19 | 13 | 29 | 6 | 5
Cc1nc2ccccc2n1CCc1nc2c3ccccc3nc(SCC(=O)NCc3ccco3)n2n1 | 0 | 72* | . | -1 | -53 | -1
CN(Cc1ccccc1)C(=O)NC1CCCCC1 | -1 | -8 | 12 | -7 | 19 | -7
CNc1cc([N+](=O)[O-])ccc1N/C=C/C(=O)c1ccc2c(c1)OCO2 | 13* | 23 | -15 | 14 | 16 | -9
COc1cc(/C=N/Nc2nc3ccccc3[nH]2)ccc1O | 15* | -34 | 8 | -40 | 23 | 18
CCc1cc(C(=O)N2CCN(c3ncc(C(F)(F)F)cc3Cl)CC2)sc1C | -4 | . | 63 | 35 | 17 | 0
CCn1c(=S)sc2c(=O)n(CC(=O)Nc3ccccc3)c(C)nc21 | -3 | . | -13 | 12 | 5 | 6
CCOc1ccc(CN2CCN(Cc3cc4c(cc3Cl)OCO4)CC2CCO)cc1 (centres undefined) | 0 | 6 | 41 | 31 | 1 | 0
CC1(c2ccc(OC(F)F)cc2)NC(=O)N(CC(=O)N2CCN(C(=O)c3ccco3)CC2)C1=O (centres undefined) | 2 | . | . | . | 0 | -4
CC1(c2ccccc2)CC(C)(C)N2C(=O)Cc3cccc1c32 (centres undefined) | -1 | 72* | -9 | -3 | -8 | -8
CC(=O)n1cc(N(C(=O)CCl)c2ccc([N+](=O)[O-])cc2)c2ccccc21 | 0 | 106* | 41 | 11 | 1 | 0
CCc1nnc(NC(=O)CSc2ccc(-c3ccc(F)cc3)nn2)s1 | . | -12 | -2 | 3 | -2 | 3
Cn1c(=O)c([N+](=O)[O-])c(NCCc2ccccc2)c2ccccc21 | -15 | 11 | 0 | 59* | 12 | 1
CCOC(=O)C1=C(C)NC(C)=C(C(=O)OCC)C1C(=O)OCC(=O)NCCc1ccc(S(N)(=O)=O)cc1 | -1 | . | 0 | -6 | 12 | 2
O=c1[nH]nc(-c2ccccc2)c2ccccc12 | -3 | -4 | -11 | -1 | -5 | -5
CC(C)(C)C(=O)Nc1cccc(-c2ncon2)c1 | 0 | 5 | -6 | -35 | -5 | -2
CC1CCCC(C)N1C(=O)c1cccc2c1-c1ccccc1/C2=N/O (centres undefined) | -1 | 45 | -6 | . | -1 | -7
C=CCN1C(=O)C(CC(=O)Nc2ccc(OCCC)cc2)N(CCCN2CCN(Cc3ccccc3)CC2)C1=S (centres undefined) | -2 | 94* | 25 | 67* | -2 | 9
Cc1cccc(OCC(O)CN2CC3(C)CC2CC(C)(C)C3)c1 (centres undefined) | 1 | 22 | 4 | -9 | 13 | -1
CNC1=C(N(C(C)=O)c2ccc(Br)cc2)C(=O)c2ccccc2C1=O | -2 | -13 | 105* | 70* | 18 | 131*
Cc1sc(-n2c(C)cc(/C=C3\SC(=S)NC3=O)c2C)c(C#N)c1C | -25 | 37 | 79* | -40 | -3 | -6
COc1ccc(C(=O)Nc2ccc3[nH]ccc3c2)cc1 | 31* | . | 32 | -4 | 12 | 8
